SR-BI uptake up: activators of SR-BI mediated HDL lipid uptake. CHO ldlA[mSR-BI] cells, DiI-HDL uptake fluorescence, 3 h; 100 = double the neutral-control signal. activation, % at 12.5 µM. hit rate 0.096% among 320,000;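 active means mean replicate activation of at least 60% and every replicate at or above 60%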
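system = CHO ldlA[mSR-BI] cells, LDL receptor-null, SR-BI overexpressing | medium = Ham's F12 with 0.5% BSA, HEPES 25 mM, pH 7.4 | probe or stimulus = DiI-HDL 10 µg/mL | compound dosing = single-point compound dose | incubation = compound exposure 3 h, 37 °C | technique = DiI fluorescence, bottom read | read-out = cell-associated DiI fluorescence as measure of HDL uptake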
SR-BI HDL uptake: blocks mouse SR-BI lipid uptake from DiI-HDL; hit rate 0.96% among 320,000; Q61009; ldlA[mSR-BI] CHO cells, DiI-HDL uptake fluorescence, 3 h; inhibition, % at 12.5 µM;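 active means mean replicate inhibition of at least 70% and a set share of replicates each scoring 70 or more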
dFosB act: enhances mouse delta FosB homodimer DNA binding; P13346; purified delta FosB, TAMRA-CDK5 oligo fluorescence polarization; percent of positive-control signal above neutral wells; activation, % at 25 µM; hit rate 0.99% among 340,000; AID 493131;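 active means mean activation above about 17%, with every replicate also reaching it, limit read from the data, passing the limit was not always enough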
Target sequence (P13346 whole entry, looked up): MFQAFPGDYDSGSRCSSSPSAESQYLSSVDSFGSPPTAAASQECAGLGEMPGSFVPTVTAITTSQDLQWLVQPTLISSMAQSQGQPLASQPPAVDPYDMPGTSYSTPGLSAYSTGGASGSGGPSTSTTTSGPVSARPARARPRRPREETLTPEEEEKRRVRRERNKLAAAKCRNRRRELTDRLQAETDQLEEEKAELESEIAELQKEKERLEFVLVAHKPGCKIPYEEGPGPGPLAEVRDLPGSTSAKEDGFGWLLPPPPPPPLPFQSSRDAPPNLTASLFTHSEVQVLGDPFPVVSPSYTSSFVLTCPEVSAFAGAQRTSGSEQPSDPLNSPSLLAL
CDK5 p35 inh: CDK5/p35 (human) kinase inhibition | Q00535+Q15078 | Recombinant CDK5/p35, ADP-Glo luminescence, 60 min | inhibition, % at 10 µM | hit rate 0.01% among 330,000;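 active means highest replicate inhibition of at least 50% and at least 75% of replicates reaching 50%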
A number is an active result; . = inactive; ? = inconclusive; / = not tested or not shown; ! = a repeat was not active. Rows were chosen to be rich in hits. Some 2% of all compounds tested hit in one or more screens of this group.

SMILES	SR-BI uptake up	SR-BI HDL uptake	dFosB act	CDK5 p35 inh
COc1ccc2nc(NC(=O)C3CC(=O)N(c4ccc5c(c4)OCCO5)C3)sc2c1 (stereo not drawn)	.	.	.	.
FC(F)(F)c1cccc(-c2ccn3ncnc3n2)c1	.	.	.	.
Cc1ccc(C(=O)N/N=C/c2ccc(-c3ccccc3[N+](=O)[O-])o2)cn1	.	.	.	.
COc1ccc(N(C(=O)c2snc(C(N)=O)c2N)C(C(=O)NCC2CCCO2)c2ccc(C)o2)cc1OC (stereo not drawn)	/	/	.	.
C/C(=N\NC(N)=S)C1(C)CCCCC1	.	77.9	.	.
Cc1cc(NC(=O)c2cccc(S(=O)(=O)N3CCCCCC3)c2)n(-c2ccccn2)n1	.	82.3	.	.
COc1cccc(C(=O)/C=C2\Sc3ccccc3N2C)c1	.	82.5	.	.
CCc1ccc(/C=C2/SC(=S)N(CC(=O)Nc3nc4ccccc4s3)C2=O)cc1	.	.	28.5	.
COc1cc(CNCCc2ccccc2)ccc1OCC(N)=O	64	.	.	.
CCOC(=O)c1cccc(NC(=O)/C=C/c2cccc([N+](=O)[O-])c2)c1	.	72.8	.	.
CCN(C(=O)CSc1nnc(-c2ccccc2)n1C)C1CCS(=O)(=O)C1 (stereo not drawn)	.	.	.	.
COc1cc2c(cc1NC(=O)C(C)Sc1ccc(C)cc1)oc1ccccc12 (stereo not drawn)	.	78.9	.	.
O=C(NNC(=S)NC(=O)c1ccccc1[N+](=O)[O-])c1ccccc1O	.	84	.	.
CCc1noc(C)c1C(=O)Nc1cc(S(=O)(=O)N2CCOCC2)ccc1OCC(F)(F)F	.	.	.	.
O=[N+]([O-])c1ccccc1N/N=C/c1c[nH]c2ccccc12	.	110	.	.
Cc1ccc(Cn2ccc(NC(=O)c3noc4c3CCc3ccccc3-4)n2)cc1	.	.	.	.
Cc1ccccc1-n1ncc2c1CC(C)(C)CC2NC(=O)c1snnc1C (stereo not drawn)	.	.	.	.
O=C(CCN1C(=O)/C(=C\c2ccccc2)SC1=S)NNC(=O)c1ccccc1O	.	99.5	20.3	.
CCOc1ccc(-n2cc(C(=O)NC(C)C)c3cc(OC)c(OC)cc3c2=O)cc1	.	.	.	.
COc1cccc(/C=C/C(=O)NCc2cn3cc(Cl)ccc3n2)c1	.	.	17.4	.
CCN(CC)C(=O)c1ccc2c(=O)n(Cc3ccc4c(c3)OCO4)c(=S)[nH]c2c1	.	.	.	.
COc1cc(/C=C2\SC(=S)N(NC(=O)c3cccnc3)C2=O)ccc1O	.	.	31.2	.
O=C(Cc1ccccc1)Nc1ccc(N2CCCC2)cc1	.	.	68	.
NC(=O)N/N=C/c1c(O)ccc2oc3c(c12)CCCC3	.	.	.	90.2
COc1ccccc1N1CCN(C(=O)Nc2cccc(Cl)c2)CC1	.	.	.	.
SMILES	SR-BI uptake up	SR-BI HDL uptake	dFosB act	CDK5 p35 inh
COc1ccc(-c2csc(Nc3ccc(S(N)(=O)=O)cc3)n2)cc1	107.9	.	.	.
CCOc1ccc(N(C(C)C(=O)N/N=C(\C)c2cccc(NC(=O)c3ccccc3)c2)S(C)(=O)=O)cc1 (stereo not drawn)	.	78	.	.
Cc1nc(-c2ccccc2)sc1C1(C)CC(c2cccc([N+](=O)[O-])c2)=NO1 (stereo not drawn)	.	.	.	.
O=C(CSc1nnc(NC(=O)C2CC2)s1)Nc1ccc2c(c1)OCCO2	.	.	.	.
COc1ccc(/C=C/C(=O)NC(=S)NNC(=O)c2cnccn2)cc1	.	.	16.9	.
Cc1cc(OCc2ccc(F)cc2)nc(-c2ccccc2O)n1	.	78	.	.
Cc1cc(C2N=C(N)Nc3nc4ccccc4n32)c(C)n1-c1ccccc1Cl (stereo not drawn)	.	.	76	.
O=C(NNC1=C(C(=O)C(F)(F)F)CCC1)c1ccccc1Cl	.	.	.	.
Cc1ccc(C(=O)Nc2cccc(S(=O)(=O)N3CCOCC3)c2)cc1[N+](=O)[O-]	.	76.7	.	.
Cc1ccc(NC(=O)c2ccc(N/N=C/c3cccc(O)c3)c([N+](=O)[O-])c2)cc1	.	95	.	.
Cc1ccc(NC(=O)Cn2cc(S(=O)(=O)c3ccc(F)cc3)c(=O)c3cc(F)ccc32)cc1	.	.	.	.
COc1ccc(NC(=O)CN(C)C(=O)CCCSc2nc3ccccc3[nH]2)cc1	.	.	.	.
CCOC(=O)C[C@H]1c2ccccc2S(=O)(=O)N1c1cccc(OC)c1	.	.	.	.
O=C(CCNC(=O)N1CC(=O)Nc2ccccc21)Nc1cccc(Cl)c1	.	.	.	.
Cc1occc1C(=O)N/N=C/C1=C(N2CCOCC2)C(=C/c2ccc(Cl)cc2Cl)/CC1	.	86	.	.
C=C1c2cccc(OC)c2O[C@H](C(=O)OCC)[C@@H]1CC(CC)CCCC (stereo partly drawn)	.	84	.	.
CCn1c2ccccc2c2cc(NC(=O)c3ccc(C)c([N+](=O)[O-])c3)ccc21	.	.	.	.
O=C(N/N=C/c1ccccc1O)c1ccc2c(c1)OCO2	.	81	.	.
N#C/C(=C(/O)COC(=O)c1ccc(Cl)c(S(=O)(=O)N2CCOCC2)c1)c1nc2ccccc2[nH]1	.	.	.	.
COc1ccccc1NS(=O)(=O)c1cccc(C(=O)N/N=C/c2c(C)nn(-c3ccccc3)c2N2CCCC2)c1	.	?	.	.
O=C(CNCc1ccc(Cl)cc1)Nc1ccc(C(=O)N2CCCCC2)cc1	.	?	.	.
CCCN(C(=O)COC(=O)CCOc1ccc(C)cc1)c1c(N)n(Cc2ccccc2)c(=O)[nH]c1=O	.	.	.	.
COc1cc2c(cc1NC(=S)Nc1cccc(C(F)(F)F)c1)oc1ccccc12	.	75.4	.	.
Cc1cccn2c(=O)nc(SCC(=O)N3CCN(c4ccccc4)CC3)nc12	.	.	.	.
Oc1ccc(C[C@H]2CNC(=S)N2CC2CCCN2C[C@H](Cc2ccccc2)N2C[C@H](Cc3ccc(O)cc3)N(CC3CCCCCC3)C2=S)cc1 (stereo partly drawn)	86	.	?	.
SMILES	SR-BI uptake up	SR-BI HDL uptake	dFosB act	CDK5 p35 inh
CCCN(CCC)C1=CC(=[N+]2CCCC2)CC(C)(C)C1	83	.	.	.
Cc1c(Cl)cccc1N1C(=O)CC(N(O)c2ccccc2)C1=O (stereo not drawn)	218	.	.	.
COc1ccc(NC(=O)c2ccc3nc(-c4ccccc4)c(-c4ccccc4)nc3c2)c(OC)c1	.	76	.	.
COc1cc([N+](=O)[O-])ccc1NC(=O)Nc1ccc2c(c1)OCCO2	.	97	.	.
O=C(NCc1ccco1)c1ccc(-c2cccc(Cl)c2)o1	.	.	.	.
COc1ccccc1C(=O)NNC1=C(C(=O)C(F)(F)F)CCC1	.	.	.	.
Cc1cc(/C=N/NC(=O)c2ccc(CN3CCOCC3)cc2)c(C)n1-c1ccccc1	.	72	.	.
O=C(NNC1=C(C(=O)C(F)(F)F)CCC1)c1ccccc1O	.	150	.	.
O=C(Cc1ccc(NC(=O)C2CCCN(C(=O)C3CCCC3)C2)cc1)Nc1cccc(C(=O)N2CCCCC2)c1 (stereo not drawn)	.	73	.	.
O=C(N/N=C/c1ccc2c(c1)OCO2)c1sc2cc(Cl)ccc2c1Cl	.	.	.	.
COc1cccc(CC2(CO)CCCN(Cc3sc(N4CCCC4)nc3Cl)C2)c1 (stereo not drawn)	.	.	.	.
Cn1c(O)c(/C=N/NC(=O)c2cc3ccccc3cc2O)c2ccccc21	/	/	.	.

Bioassay records (PubChem BioAssay)
